Source: PubChem (Sanford-Burnham Center for Chemical Genomics)
Scp-1 inhibitor: Scp-1 phosphatase inhibitors, primary screen, biochemical, colorimetric, uHTS | Carboxy-terminal domain RNA polymerase II polypeptide A small phosphatase 1 (Homo … | Recombinant Scp1, phosphopeptide, malachite green phosphate absorbance | inhibition, % at 20 µM | 0.88% of 340,000 active | AID 493091, 2011;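 active = inhibition above about 50% at 20 µM, limit read from the data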
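Test system: SCP-1 catalytic domain; Buffer or medium: Acidic Tris acetate buffer with magnesium and detergent; Also added: Phosphorylated 17-residue peptide substrate; Compound: single 20 µM dose, 1% DMSO; Schedule: enzyme reaction 45 min at room temperature, colour 5 min, stabilisation 30 min; Signal: Phosphate-binding colour reagent, absorbance read at 630 nm.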
LMPTP inh: LMPTP phosphatase inhibitors, primary screen, biochemical, fluorescence intensity, uHTS; Low molecular weight phosphotyrosine protein phosphatase (Homo sapiens), P24666; recombinant LMPTP-A, OMFP fluorogenic substrate; inhibition, % at 20 µM; 0.22% of 360,000 active; AID 651560, 2012;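 active = compounds that cut the enzyme signal by at least half of the control window in the single-dose screen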
Target sequence (P24666 whole entry, looked up): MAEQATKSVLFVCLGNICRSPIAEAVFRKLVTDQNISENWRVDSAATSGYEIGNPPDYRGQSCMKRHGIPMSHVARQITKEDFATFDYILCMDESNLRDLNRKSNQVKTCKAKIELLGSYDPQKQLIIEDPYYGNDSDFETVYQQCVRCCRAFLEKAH
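Test system: LMPTP-A phosphatase enzyme; input: 0.625 nM LMPTP-A final; reagent: OMFP substrate, 400 µM final; compound dosing: 20 µM single dose, 3% DMSO; incubation: 50 min dark incubation at room temperature; measured by: endpoint fluorescence intensity from OMFP dephosphorylation; measure: % inhibition relative to no-enzyme and uninhibited control wells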
STEP block: STEP phosphatase inhibitors, primary screen, biochemical, fluorescence intensity, uHTS; inhibition, % at 20 µM; AID 588621, 2011; recombinant STEP, OMFP fluorogenic substrate; 0.25% of 360,000 active;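 active = inhibition at 20 µM, scaled per plate between control wells, above about 37%, limit read from the data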
Target sequence (P54829 whole entry, looked up): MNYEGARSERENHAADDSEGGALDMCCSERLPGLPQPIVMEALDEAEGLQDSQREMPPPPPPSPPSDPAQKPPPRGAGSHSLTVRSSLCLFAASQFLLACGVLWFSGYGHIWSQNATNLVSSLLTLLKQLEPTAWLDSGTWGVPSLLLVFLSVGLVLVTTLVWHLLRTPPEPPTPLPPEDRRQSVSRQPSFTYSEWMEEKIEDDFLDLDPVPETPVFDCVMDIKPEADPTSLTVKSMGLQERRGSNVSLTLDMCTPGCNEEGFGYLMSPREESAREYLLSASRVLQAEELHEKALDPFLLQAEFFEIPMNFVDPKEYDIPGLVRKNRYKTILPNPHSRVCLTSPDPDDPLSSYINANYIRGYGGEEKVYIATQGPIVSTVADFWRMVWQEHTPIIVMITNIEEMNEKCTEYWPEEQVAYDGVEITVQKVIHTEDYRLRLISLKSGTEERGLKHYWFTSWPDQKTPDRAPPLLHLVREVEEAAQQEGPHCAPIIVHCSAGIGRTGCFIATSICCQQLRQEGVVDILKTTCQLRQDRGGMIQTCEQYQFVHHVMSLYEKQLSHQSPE
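medium = Bis-Tris buffer pH 6.0, 2.5 mM DTT, 0.005% Tween 20 | test system = STEP (striatal-enriched tyrosine phosphatase) enzyme, cell-free | measure = normalized % inhibition | compound dosing = 20 µM, 1% DMSO | also added = 25 µM OMFP | schedule = reaction 20 min, ambient temperature | measured by = fluorescence read at 480 nm ex / 540 nm em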
DNMT1 block: human DNMT1 methyltransferase inhibitors, primary screen, biochemical, molecular beacon, fluorescence, HinP1I cleavage, uHTS; 0.83% of 360,000 active; DNA (cytosine-5)-methyltransferase 1 (Homo sapiens), P26358; inhibition (reported as % activation of signal), % at 10 µM; AID 588458, 2011; in the data active = inhibition above about 50%
SUMO1 PPI mod: modulators of SUMO1 protein-protein interactions, primary screen, biochemical, uHTS | Small ubiquitin-related modifier 1 (Homo sapiens), P63165 | SUMO1 binding to a labelled peptide, TR-FRET, 1 h | inhibition, % at 20 µM | 0.33% of 360,000 active; in the data active = inhibition above about 37%
DNMT1 inh conf: DNMT1 methyltransferase inhibitor retest, confirmation, biochemical, molecular beacon, fluorescence, single concentration; shares compounds with DNMT1 block; inhibition, % at 10 µM; 8% of 2,300 active; DNMT1 molecular beacon HinP1I cleavage;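 active = average inhibition of at least 30% in the single-concentration confirmation test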
DNMT1 interf: counter-screen for DNMT1 inhibitors: spectral interference; shares compounds with DNMT1 block; DNMT1 molecular beacon spectral interference counterscreen, fluorescence 485/520; activation (fluorescence interference), % at 10 µM; 1% of 2,300 active; AID 602387;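 active = activation of at least 30% at 10 µM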;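 note: DNMT1 catalytic domain with a HinP1I cleavage step and a FAM/dabcyl DNA beacon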
A number is an active result; 0 = inactive; - = no result shown. An excerpt weighted towards active compounds, which were near 1.7% of everything screened.

SMILES | Scp-1 inhibitor | LMPTP inh | STEP block | DNMT1 block | SUMO1 PPI mod | DNMT1 inh conf | DNMT1 interf
O=C(NCCCc1ccccc1)c1ccc([N+](=O)[O-])cc1Cl | 0 | 0 | 0 | 0 | 0 | - | -
O=C(Nc1cnn(C23CC4CC(CC(C4)C2)C3)c1)c1cnn2c(C(F)(F)F)cc(-c3ccco3)nc12 | 0 | 0 | 0 | 58 | 0 | 0 | 0
CC(C)NC(=O)CC1OC(=O)c2ccccc21 (centres undefined) | 0 | 0 | 0 | 0 | 0 | - | -
CCC1CCC(C(=O)NNC(=O)c2cc(-c3ccco3)[nH]n2)CC1 (centres undefined) | 0 | 0 | 0 | 51 | 0 | 0 | 0
Cc1cc(/C=C(/C#N)c2nc3ccccc3[nH]2)c(C)n1-c1ccccc1C(=O)O | 0 | 0 | 0 | 0 | 0 | - | -
Cn1c(SCC(=O)N/N=C/C=C/c2ccccc2[N+](=O)[O-])nc2ccccc21 | 0 | 0 | 0 | 0 | 0 | - | -
COc1ccc(OCc2cc(C(=O)NC3CCOC(C)(C)C3)no2)c2ccccc12 (centres undefined) | - | 0 | 0 | 0 | 0 | - | -
O=C(Nc1cccc(C(=O)O)c1)/C(=C/c1cccc([N+](=O)[O-])c1)NC(=O)c1cccc(Br)c1 | 0 | 0 | 0 | 0 | 0 | - | -
CCOC(=O)c1ccc(NC(=O)NCc2ccccn2)cc1 | 0 | 0 | 0 | 0 | 0 | - | -
C=CC[C@@H](CC(=O)N[C@@H](CO)Cc1ccccc1)C(=O)NC[C@@H](OC(=O)[C@@H](CC=C)Cc1ccc(F)cc1)c1ccccc1 | 0 | 0 | 0 | 66 | 0 | 0 | 0
Cc1ccc(C)c(S(=O)(=O)NCCC(=O)N2CCCC(C(N)=O)C2)c1 (centres undefined) | 0 | 0 | 0 | 0 | 0 | - | -
Cc1ccc(C(=O)N[C@H](C(=O)OCc2cc(=O)n3c(n2)sc2ccccc23)C(C)C)cc1 | 0 | 0 | 0 | 84 | 0 | 0 | 0
Cc1nn(-c2ccccc2)c2nc(-c3ccco3)cc(C(=O)O)c12 | 0 | 0 | 0 | 61 | 0 | 0 | 0
CCNC(=S)Nc1ccccc1-c1ccccc1 | 0 | 0 | 0 | 0 | 0 | - | -
COc1cc2c(cc1NC(=O)CSc1cccc[n+]1[O-])oc1ccccc12 | 0 | 0 | 0 | 72 | 0 | 0 | 0
Cc1cccc2c(SCC(=O)NCC3CCCO3)nc(-c3ccc(F)cc3)nc12 (centres undefined) | 0 | 0 | 0 | 0 | 0 | 0 | 0
C[N+]1(C2CCC3CCC2C3O)CCCC1 (centres undefined) | 0 | 0 | 0 | 0 | 0 | - | -
CCc1nc(Nc2ccncc2)c2oc3ccccc3c2n1 | 0 | 0 | 0 | 51 | 0 | 0 | 0
COc1ccccc1C#Cc1cnc2c(c1)C(=O)N([C@H](C)CO)C[C@H](C)[C@@H](CN(C)S(=O)(=O)c1cn(C)cn1)O2 | - | 0 | 0 | 100.5 | 0 | 0 | 0
O=C(NCCC(F)(F)F)C1Cc2c(-c3ccc(Cl)cc3)ccnc2O1 (centres undefined) | - | 0 | 0 | 0 | 0 | - | -
NC(=O)CC(NC(=O)c1ccc(Br)cc1)c1ccc(NCc2ccc(F)cc2)c([N+](=O)[O-])c1 (centres undefined) | 0 | 0 | 0 | 0 | 0 | - | -
COCC(=O)NCc1ccc2c(c1)cc(C)n2C | 0 | 0 | 0 | 0 | 0 | - | -
COn1c(=O)c(-c2ccc(Cl)cc2)[n+]([O-])c2ccccc21 | 0 | 0 | 0 | 68 | 0 | 0 | 0
CCc1cc(=O)oc2cc(C)c(CN3CCCC3)c(O)c12 | 0 | 0 | 0 | 86.6 | 0 | 0 | 0
CCOC(=O)C(=N/O)/C(C)=N/NC(C)=O | 0 | 0 | 0 | 0 | 0 | - | -
SMILES | Scp-1 inhibitor | LMPTP inh | STEP block | DNMT1 block | SUMO1 PPI mod | DNMT1 inh conf | DNMT1 interf
CN(CC(=O)Nc1cccc(F)c1)C(=O)CN1c2cccc3cccc(c23)S1(=O)=O | 0 | 0 | 0 | 53 | 0 | 0 | 0
CCOC(=O)c1c(C)[nH]c(C(=O)OCc2ccccc2F)c1C | 0 | 0 | 0 | 0 | 0 | - | -
O=C(COC(=O)COc1ccccc1)NCc1ccco1 | 0 | 0 | 0 | 0 | 0 | - | -
S=c1[nH]nc(-c2cccc(Cl)c2)n1/N=C/c1ccc(-c2ccccc2Br)o1 | 0 | 0 | 0 | 62 | 0 | 0 | 0
O=C(NCCOc1ccccc1F)c1ccc2c(=O)n3c(nc2c1)CCC3 | 0 | 0 | 0 | 0 | 0 | - | -
CCn1c(SCC(=O)OC)nc2sc3c(c2c1=O)CC(C)(C)OC3 | 0 | 0 | 0 | 0 | 0 | - | -
COc1ccc(/C=C2/SC(=O)N(CCC(=O)Nc3ccccc3)C2=O)cc1OC | 0 | 0 | 0 | 62 | 0 | 0 | 0
CC(Sc1nc2ccc(C(=O)c3ccccc3)cc2[nH]1)C(=O)O (centres undefined) | 0 | 0 | 0 | 81 | 0 | 0 | 0
CCn1c2ccccc2c2cc(NC(=O)c3coc(=O)c(Br)c3)ccc21 | - | 0 | 0 | 51 | 0 | 0 | 0
CC(C=NNC(=O)C(=O)NN=CC(C)=Cc1ccccc1)=Cc1ccccc1 | 0 | 0 | 0 | 63.4 | 0 | 0 | 0
COC(=O)c1c(C(C)=O)c(C)n(C)c1C | 0 | 0 | 0 | 0 | 0 | - | -
CC(C)CCN1C(=O)c2ccc(C(=O)Nc3ccc(O)cc3C(=O)O)cc2C1=O | 0 | 0 | 0 | 0 | 0 | - | -
CC1CN(C(=O)Cn2cc(S(=O)(=O)CC(=O)N3CCOCC3)c3ccccc32)CC(C)O1 (centres undefined) | 0 | 0 | 0 | 0 | 0 | - | -
CCCC(=O)Nc1ccc(Cl)c(NC(=S)NC(=O)c2cc3ccccc3o2)c1 | 0 | 0 | 0 | 56 | 0 | 0 | 0
Nc1ccc(Nc2ccccc2)c(S(=O)(=O)O)c1 | 83 | 70 | 97 | 97 | 58 | 0 | 0
CC(C)CN(C(=O)COC(=O)CNC(=O)c1ccccc1F)c1c(N)n(Cc2ccccc2)c(=O)[nH]c1=O | 0 | 0 | 0 | 0 | 0 | - | -
OCC[C@H]1C[C@H](O)[C@@H](O)[C@@]2(CCc3ccccc3O2)O1 | 0 | 0 | 0 | 0 | 0 | - | -
